Laboratory results: ChEMBL document CHEMBL1154865, “Sesquiterpenes and dimeric sesquiterpenoids from Sarcandra glabra” (J Nat Prod, 2010)
Activity calls are given as the source filed them. The rule behind the calls is not given here.

Experiments:
Format in all cases: functional, cell-based
[1] = system: Bel-7402; experiment: Cytotoxicity against human Bel7402 cells after 72 hrs by SRB assay
Method in brief: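 Cell growth read out by SRB (sulforhodamine B) staining, with pseudolaric acid B as the positive control. BEL-7402 is a human hepatocarcinoma line.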

[2] = system: HL-60; experiment: Cytotoxicity against human HL60 cells after 72 hrs by MTT assay; conditions: HL-60, 72 h
Method in brief: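 HL-60 cell line tested by the MTT method, with pseudolaric acid B run alongside as positive control; activity expressed as IC50 in µM.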

[3] = system: A549; experiment: Cytotoxicity against human A549 cells after 72 hrs by SRB assay; conditions: A549, 72 h

For `C/C=C(\C)C(=O)OC[C@]1(O)[C@H]2C[C@H]2[C@]2(C)[C@@H]3C[C@@]4(O)C5=C(/C(=C(\C)C(=O)OC)C(=O)[C@H](O)[C@@]5(C)[C@@H]5C[C@@H]54)[C@@]34OC(=O)C(COC(C)=O)=C4C[C@@H]12`, the Activity [1] was “inactive”.

With `COC(=O)/C(C)=C1\C(=O)[C@H](O)[C@]2(C)C3=C(C[C@@H]4[C@]5(OC(=O)C(CO)=C5C[C@H]5[C@](O)(COC(=O)/C(C)=C/CO)[C@H]6C[C@H]6[C@]45C)[C@H]31)[C@H]1C[C@H]12` [SARCANDROLIDE B] the Activity [1] was “inactive” and the IC50 [2] was 8.4 µM.

In the case of `C/C=C(\C)C(=O)OC[C@]1(O)[C@H]2C[C@H]2[C@]2(C)[C@@H]3CC4=C5[C@H](/C(=C(\C)C(=O)OC)C(=O)[C@H](O)[C@@]5(C)[C@@H]5C[C@H]45)[C@@]34OC(=O)C(C)=C4C[C@@H]12` [SARCANDROLIDE A], the Activity [1] is reported as “inactive”, the IC50 [3] is reported as 7.2 µM and the IC50 [2] is reported as 3.1 µM.

With `CC1=CC[C@@H](O)[C@]2(C)C[C@@H]3OC(=O)C(C)=C3C[C@@H]12` the Activity [1] was “inactive”.

For `COC(=O)C1=CC[C@@]23CC[C@@H]([C@@](C)(/C=C/C=C(\C)C(=O)O)OC2=O)[C@@]3(OC(C)=O)CC1` [PSEUDOLARIC ACID B], the IC50 ([1]; Bel-7402, 72 h) was 1300 nM, the IC50 [3] was 1.6 µM and the IC50 [2] was 4.2 µM.

`C/C=C(\C)C(=O)OC[C@]1(O)[C@H]2C[C@H]2[C@]2(C)[C@@H]3C[C@@]4(O)C5=C(C6=C(C)C(=O)O[C@]6(O)[C@H](O)[C@@]5(C)[C@@H]5C[C@@H]54)[C@@]34OC(=O)C(COC(C)=O)=C4C[C@@H]12` was tested, and the Activity [1] was “inactive”.

`COC(=O)/C(C)=C1\C(=O)[C@H](O)[C@]2(C)C3=C(C[C@@H]4[C@]5(OC(=O)C6=C5C[C@H]5[C@](O)(COC(=O)/C(C)=C/COC(=O)[C@@H](OC(C)=O)CC(=O)OC6)[C@H]6C[C@H]6[C@]45C)[C@H]31)[C@H]1C[C@H]12` [SARCANDROLIDE C] was tested, and the Activity [1] was “inactive”, the IC50 [3] was 4.7 µM and the IC50 [2] was 8.5 µM.

`C=C1[C@H]2C[C@H]2[C@]2(C)C[C@@H]3OC(=O)C(C)=C3C[C@]12O` was tested, and the Activity [1] was “inactive”.
